Experimental data published in ChEMBL document CHEMBL1132940, “Pharmacophore/receptor models for GABA(A)/BzR subtypes (alpha1beta3gamma2, alpha5beta3gamma2, and alpha6beta3gamma2) via a comprehensive ligand-mapping approach” (J Med Chem, 2000).

How the values were obtained:
[1] = target: T1, GABA-A receptor; alpha-1/beta-3/gamma-2 (Homo sapiens, UniProt P14867+P18507+P28472); assay: Binding affinity for human recombinant gamma-aminobutyric-acid (GABA) A receptor alpha-1-beta-3-gamma-2; format: protein-complex assay
T1 sequence (P14867 whole entry): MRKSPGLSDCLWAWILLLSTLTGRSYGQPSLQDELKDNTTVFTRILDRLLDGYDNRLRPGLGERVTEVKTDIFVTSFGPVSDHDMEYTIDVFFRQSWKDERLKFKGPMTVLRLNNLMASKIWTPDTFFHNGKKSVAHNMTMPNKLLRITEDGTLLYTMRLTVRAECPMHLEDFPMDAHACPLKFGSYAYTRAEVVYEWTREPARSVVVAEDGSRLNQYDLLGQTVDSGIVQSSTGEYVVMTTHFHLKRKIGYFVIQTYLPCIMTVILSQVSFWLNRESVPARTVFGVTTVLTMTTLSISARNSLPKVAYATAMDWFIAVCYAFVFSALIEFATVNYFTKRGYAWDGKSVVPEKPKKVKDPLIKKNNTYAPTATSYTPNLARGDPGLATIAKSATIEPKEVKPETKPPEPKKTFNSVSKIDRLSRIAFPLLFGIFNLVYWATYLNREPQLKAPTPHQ
T1 sequence (P18507 whole entry): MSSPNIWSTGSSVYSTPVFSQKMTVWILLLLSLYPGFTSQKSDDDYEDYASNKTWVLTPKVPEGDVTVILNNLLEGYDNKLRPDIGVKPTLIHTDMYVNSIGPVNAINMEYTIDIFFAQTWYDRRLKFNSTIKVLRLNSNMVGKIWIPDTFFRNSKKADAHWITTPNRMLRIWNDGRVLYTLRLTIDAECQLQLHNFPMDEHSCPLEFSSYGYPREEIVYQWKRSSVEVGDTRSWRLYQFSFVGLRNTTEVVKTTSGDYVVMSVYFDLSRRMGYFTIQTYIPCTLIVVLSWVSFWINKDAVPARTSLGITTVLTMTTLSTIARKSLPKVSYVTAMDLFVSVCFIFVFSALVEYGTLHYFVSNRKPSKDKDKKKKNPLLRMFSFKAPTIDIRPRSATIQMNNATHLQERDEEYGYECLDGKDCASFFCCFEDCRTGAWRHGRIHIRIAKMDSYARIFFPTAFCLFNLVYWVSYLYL
T1 sequence (P28472 whole entry): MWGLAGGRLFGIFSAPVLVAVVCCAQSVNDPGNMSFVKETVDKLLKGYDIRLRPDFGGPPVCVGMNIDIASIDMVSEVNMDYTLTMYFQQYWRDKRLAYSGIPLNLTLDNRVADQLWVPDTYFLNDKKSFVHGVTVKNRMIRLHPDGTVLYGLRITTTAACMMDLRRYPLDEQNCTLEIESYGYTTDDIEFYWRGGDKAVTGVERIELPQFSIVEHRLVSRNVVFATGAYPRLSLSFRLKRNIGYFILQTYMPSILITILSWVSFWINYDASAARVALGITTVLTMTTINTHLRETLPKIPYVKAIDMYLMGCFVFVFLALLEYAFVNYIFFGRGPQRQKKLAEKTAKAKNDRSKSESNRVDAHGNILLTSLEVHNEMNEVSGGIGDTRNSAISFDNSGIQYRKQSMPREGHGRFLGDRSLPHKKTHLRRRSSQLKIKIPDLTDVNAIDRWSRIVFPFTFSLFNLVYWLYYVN

[2] = target: GABA-A receptor; alpha-6/beta-3/gamma-2 (Homo sapiens, UniProt P18507+P28472+Q16445); assay: Binding affinity for human recombinant gamma-aminobutyric-acid (GABA) A receptor alpha-6-beta-3-gamma-2; format: protein-complex assay
Chain of GABA-A receptor; alpha-6/beta-3/gamma-2 (Q16445 whole entry, one chain of several): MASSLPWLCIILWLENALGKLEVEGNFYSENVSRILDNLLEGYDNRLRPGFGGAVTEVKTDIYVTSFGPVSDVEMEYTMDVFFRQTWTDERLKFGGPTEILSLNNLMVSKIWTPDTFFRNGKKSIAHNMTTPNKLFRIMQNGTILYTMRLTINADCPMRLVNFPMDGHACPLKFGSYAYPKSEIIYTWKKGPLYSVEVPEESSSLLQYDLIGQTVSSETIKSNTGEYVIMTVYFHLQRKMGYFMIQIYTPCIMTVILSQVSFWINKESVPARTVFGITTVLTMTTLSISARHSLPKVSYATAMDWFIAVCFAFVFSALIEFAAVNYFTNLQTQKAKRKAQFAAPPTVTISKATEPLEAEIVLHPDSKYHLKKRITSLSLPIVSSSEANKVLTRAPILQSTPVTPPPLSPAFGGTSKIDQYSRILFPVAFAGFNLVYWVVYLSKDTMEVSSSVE
In short: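 Ltk⁻ cells expressing human α6β3γ2 were harvested by scraping into PBS, centrifuged at 3000g and resuspended in 10 mM KH₂PO₄/100 mM KCl (pH 7.4). Incubation was 1 h at 4 °C with filter harvest and scintillation counting.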

[3] = target: T2, GABA-A receptor; alpha-3/beta-3/gamma-2 (Homo sapiens, UniProt P18507+P28472+P34903); assay: Binding affinity for human recombinant gamma-aminobutyric-acid (GABA) A receptor alpha-3-beta-3-gamma-2; format: protein-complex assay
T2 sequence (P18507 whole entry): T1 sequence (P18507 whole entry)
T2 sequence (P28472 whole entry): T1 sequence (P28472 whole entry)
T2 sequence (P34903 whole entry): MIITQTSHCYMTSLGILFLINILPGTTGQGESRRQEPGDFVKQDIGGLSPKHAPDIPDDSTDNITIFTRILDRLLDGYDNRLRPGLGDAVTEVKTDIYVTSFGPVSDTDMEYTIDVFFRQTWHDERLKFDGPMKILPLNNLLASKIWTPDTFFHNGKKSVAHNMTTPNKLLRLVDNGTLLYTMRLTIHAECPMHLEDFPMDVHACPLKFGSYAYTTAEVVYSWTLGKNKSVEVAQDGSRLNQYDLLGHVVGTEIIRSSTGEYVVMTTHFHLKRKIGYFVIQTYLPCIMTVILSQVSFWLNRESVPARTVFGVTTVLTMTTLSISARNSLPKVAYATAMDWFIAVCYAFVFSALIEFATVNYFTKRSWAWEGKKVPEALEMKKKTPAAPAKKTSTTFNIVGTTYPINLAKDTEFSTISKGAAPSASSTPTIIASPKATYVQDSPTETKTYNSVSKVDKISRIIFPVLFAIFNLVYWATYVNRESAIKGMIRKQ

[4] = Selectivity ratio of alpha1 beta-3 gamma2 GABA A / BzR and alpha5 beta-3 gamma2 GABA A / BzR
[5] = target: T3, GABA-A receptor; alpha-2/beta-3/gamma-2 (Homo sapiens, UniProt P18507+P28472+P47869); assay: Binding affinity to human recombinant gamma-aminobutyric-acid (GABA) A receptor alpha-2-beta-3-gamma-2; format: protein-complex assay
T3 sequence (P18507 whole entry): T1 sequence (P18507 whole entry)
T3 sequence (P28472 whole entry): T1 sequence (P28472 whole entry)
T3 sequence (P47869 whole entry): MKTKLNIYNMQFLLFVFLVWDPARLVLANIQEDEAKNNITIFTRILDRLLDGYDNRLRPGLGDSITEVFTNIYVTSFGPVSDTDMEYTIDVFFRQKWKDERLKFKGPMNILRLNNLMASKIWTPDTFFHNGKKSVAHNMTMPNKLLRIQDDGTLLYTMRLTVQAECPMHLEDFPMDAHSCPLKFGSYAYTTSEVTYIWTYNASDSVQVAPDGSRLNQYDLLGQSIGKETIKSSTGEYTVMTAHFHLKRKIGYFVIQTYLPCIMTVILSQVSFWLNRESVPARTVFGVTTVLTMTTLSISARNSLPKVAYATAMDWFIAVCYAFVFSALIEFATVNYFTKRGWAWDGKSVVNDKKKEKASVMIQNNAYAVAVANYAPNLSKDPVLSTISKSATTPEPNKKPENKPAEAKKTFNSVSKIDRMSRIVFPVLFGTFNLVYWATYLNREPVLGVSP

[6] = target: T4, GABA-A receptor; alpha-5/beta-3/gamma-2 (Homo sapiens, UniProt P18507+P28472+P31644); assay: Binding affinity for human recombinant gamma-aminobutyric-acid (GABA) A receptor alpha-5-beta-3-gamma-2; format: protein-complex assay
T4 sequence (P18507 whole entry): T1 sequence (P18507 whole entry)
T4 sequence (P28472 whole entry): T1 sequence (P28472 whole entry)
T4 sequence (P31644 whole entry): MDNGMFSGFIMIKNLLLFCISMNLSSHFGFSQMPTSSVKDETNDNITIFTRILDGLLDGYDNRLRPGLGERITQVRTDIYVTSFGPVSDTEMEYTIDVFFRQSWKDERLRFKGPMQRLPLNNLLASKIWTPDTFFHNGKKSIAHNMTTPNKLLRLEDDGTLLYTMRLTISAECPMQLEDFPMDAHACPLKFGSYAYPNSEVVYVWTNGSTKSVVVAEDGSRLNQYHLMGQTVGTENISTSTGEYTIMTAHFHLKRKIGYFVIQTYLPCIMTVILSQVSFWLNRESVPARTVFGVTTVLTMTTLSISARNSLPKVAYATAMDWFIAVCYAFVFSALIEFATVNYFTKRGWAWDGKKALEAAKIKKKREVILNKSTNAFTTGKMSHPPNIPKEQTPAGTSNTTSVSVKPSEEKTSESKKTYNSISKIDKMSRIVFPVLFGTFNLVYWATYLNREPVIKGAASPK

[7] = target: T1, GABA-A receptor; alpha-1/beta-3/gamma-2; assay: Binding affinity towards human GABA-A receptor alpha-1-beta-3-gamma-2 subunits; format: protein-complex assay

SMILES: O=C1CN=C(c2ccccc2)c2ccccc2N1 [RO-052921]
- Ki [1]: 286 nM
- Ki [2]: > 3000 nM
- Ki [3]: 350 nM
- Ratio [4]: 2.04
- Ki [5]: 233 nM
- Ki [6]: 140 nM

SMILES: CN1C(=O)CN=C(c2ccccc2)c2cc(C#N)ccc21
- Ki [1]: 320 nM
- Ki [2]: > 3000 nM
- Ki [3]: 350 nM
- Ratio [4]: 1.2
- Ki [5]: 310 nM
- Ki [6]: 265 nM

SMILES: CN1C(=O)CN=C(c2ccccc2)c2cc(C#C[Si](C)(C)C)ccc21
- Ki [1]: 94 nM
- Ki [2]: > 3000 nM
- Ki [3]: 203 nM
- Ratio [4]: 1.49
- Ki [5]: 73 nM
- Ki [6]: 63 nM

SMILES: CN1C(=O)CN=C(c2cccs2)c2cc(F)ccc21
- Ki [1]: 141 nM
- Ki [2]: > 300 nM
- Ki [3]: 205 nM
- Ratio [4]: 2.15
- Ki [5]: 215 nM
- Ki [6]: 65.5 nM

SMILES: C#Cc1ccc2c(c1)C(c1ccccc1)=NCC(=O)N2C
- Ki [1]: 76.3 nM
- Ki [2]: > 3000 nM
- Ki [3]: 47.4 nM
- Ratio [4]: 11.2
- Ki [5]: 42.1 nM
- Ki [6]: 6.8 nM

SMILES: CCOC(=O)c1ncn2c1CN(C)C(=O)c1ccccc1-2 [RO-147437]
- Ki [1]: 1.2 nM
- Ki [2]: > 300 nM
- Ki [3]: 1.1 nM
- Ratio [4]: 3
- Ki [5]: 2 nM
- Ki [6]: 0.4 nM

SMILES: CC(C)(C)C(=O)Oc1ccc2c(c1)[nH]c1c3c4ccccc4nc-3c[nH]c12
- Ki [2]: > 10000 nM
- Ki [6]: > 3000 nM
- Ki [7]: 156 nM

SMILES: CN1C(=O)CN=C(c2ccccc2)c2ccccc21
- Ki [1]: 81 nM
- Ki [2]: > 3000 nM
- Ki [3]: 318 nM
- Ratio [4]: 0.84
- Ki [5]: 138 nM
- Ki [6]: 96 nM

SMILES: CN1C(=O)CN=C(c2ccccc2)c2cc(Br)ccc21
- Ki [1]: 9.4 nM
- Ki [2]: > 3000 nM
- Ki [3]: 31 nM
- Ratio [4]: 1.22
- Ki [5]: 9.3 nM
- Ki [6]: 7.7 nM

SMILES: CN1C(=O)CN=C(c2cccs2)c2cc(Cl)ccc21
- Ki [1]: 19.2 nM
- Ki [2]: > 300 nM
- Ki [3]: 13.4 nM
- Ratio [4]: 1.7
- Ki [5]: 13.2 nM
- Ki [6]: 11.5 nM

SMILES: Fc1ccc2c(c1)[nH]c1c3c4ccccc4nc-3c[nH]c12
- Ki [1]: 5.1 nM
- Ki [2]: > 10000 nM
- Ki [3]: 18.4 nM
- Ki [5]: 10.4 nM
- Ki [6]: 260 nM

SMILES: C[Si](C)(C)C#Cc1ccc(-n2[nH]c3c(cnc4ccccc43)c2=O)cc1
- Ki [1]: 3 nM
- Ki [2]: > 1000 nM
- Ki [3]: 4.7 nM
- Ki [5]: 3.7 nM
- Ki [6]: 24 nM

SMILES: CCCCCCCCOc1ccc2c(c1)c1c(CC)c(C(=O)OCC)ncc1n2C
- Ki [1]: > 1000 nM
- Ki [2]: > 1000 nM
- Ki [3]: > 1000 nM
- Ki [5]: > 1000 nM
- Ki [6]: > 1000 nM
